Results from ChEMBL document CHEMBL5257059, “Pyridine-Based 1,2,4-Triazolo-Tethered Indole Conjugates Potentially Affecting TNKS and PI3K in Colorectal Cancer” (ACS Med Chem Lett, 2023).
Active and inactive are the calls of the source. The calls are words filed in the database; no cut-off is given here.

Legend:
Caco-2 = assay: Antiproliferative activity against human Caco-2 cells assessed as inhibition of cell growth incubated for 24 hrs by MTT assay; format: functional, cell-based; conditions: Caco-2, 24 h
DLD-1 = assay: Antiproliferative activity against human DLD-1 cells assessed as inhibition of cell growth incubated for 24 hrs by MTT assay; format: functional, cell-based; conditions: DLD-1, 24 h
A 172 = assay: Antiproliferative activity against human A-172 cells assessed as inhibition of cell growth incubated for 24 hrs by MTT assay; format: functional, cell-based; conditions: A 172, 24 h
A549 = assay: Antiproliferative activity against human A549 cells assessed as inhibition of cell growth incubated for 24 hrs by MTT assay; format: functional, cell-based; conditions: A549, 24 h
[1] = Antiproliferative activity against human Tera-1 cells assessed as inhibition of cell growth incubated for 24 hrs by MTT assay; format: functional, cell-based; conditions: Tera-1, 24 h
HT-29 [2] = assay: Antiproliferative activity against human HT-29 cells assessed as inhibition of cell growth incubated for 24 hrs by MTT assay; format: functional, cell-based; conditions: HT-29, 24 h
HT-29 [3] = assay: Induction of cell cycle arrest in human HT-29 cells assessed as accumulation of cells at S phase at 1 uM incubated for 24 hrs by RNase/PI staining based flow cytometry analysis (reference value: 17.934 %); format: functional
HT-29 [4] = assay: Induction of mitochondrial damage in human HT-29 cells assessed as increase in monomer formation at 1 uM incubated for 24 hrs by JC-1 staining based flow cytometry analysis; format: functional, cell-based
In short: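 HT-29 cells exposed 24 h to test agent at 1, 2 or 4 μM, then stained with JC-1. Flow cytometry scored the % of cells in JC-1 aggregate versus monomer populations. Treated groups were compared with untreated control by two-way ANOVA with Tukey's post hoc test.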

HT-29 [5] = assay: Downregulation of beta-catenin protein expression in human HT-29 cells at 1 uM by immunostaining based confocal microscopic analysis; format: functional, cell-based
HT-29 [6] = assay: Downregulation of PI3K-p85 expression in human HT-29 cells by immunofluorescence based confocal microscopic analysis; format: functional, cell-based
In short: (§1)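 HT-29 cells were stained for F-actin with Phalloidin Red alongside immunofluorescent staining of PI3K-p85 (or NF-κB), then examined by fluorescence imaging for actin-filament integrity and p85 signal.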

HT-29 [7] = assay: Inhibition of nuclear translocation of NFkappaB in human HT-29 cells assessed as reduction in NFkappaB expression in nucleus by immunofluorescence based confocal microscopic analysis; format: functional, cell-based
In short: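 HT-29 colon cancer cells were treated with test compounds, then immunostained for NF-κB and co-stained for F-actin. Nuclear NF-κB signal was read by immunofluorescence imaging.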

HT-29 [8] = assay: Cytotoxicity against human HT-29 cells assessed as damage of actin filament by F-actin/phalloidin red staining based confocal microscopic analysis; format: functional, cell-based; in short: as §1
[9] = molecular target: 182 kDa tankyrase-1-binding protein (Homo sapiens) (UniProt Q9C0C2); assay: Inhibition of TAB-182 phosphorylation in human HT-29 cells at 1 uM incubated for 72 hrs by Western blot analysis; format: cell-based
Chain of 182 kDa tankyrase-1-binding protein (Homo sapiens) (Q9C0C2 whole entry): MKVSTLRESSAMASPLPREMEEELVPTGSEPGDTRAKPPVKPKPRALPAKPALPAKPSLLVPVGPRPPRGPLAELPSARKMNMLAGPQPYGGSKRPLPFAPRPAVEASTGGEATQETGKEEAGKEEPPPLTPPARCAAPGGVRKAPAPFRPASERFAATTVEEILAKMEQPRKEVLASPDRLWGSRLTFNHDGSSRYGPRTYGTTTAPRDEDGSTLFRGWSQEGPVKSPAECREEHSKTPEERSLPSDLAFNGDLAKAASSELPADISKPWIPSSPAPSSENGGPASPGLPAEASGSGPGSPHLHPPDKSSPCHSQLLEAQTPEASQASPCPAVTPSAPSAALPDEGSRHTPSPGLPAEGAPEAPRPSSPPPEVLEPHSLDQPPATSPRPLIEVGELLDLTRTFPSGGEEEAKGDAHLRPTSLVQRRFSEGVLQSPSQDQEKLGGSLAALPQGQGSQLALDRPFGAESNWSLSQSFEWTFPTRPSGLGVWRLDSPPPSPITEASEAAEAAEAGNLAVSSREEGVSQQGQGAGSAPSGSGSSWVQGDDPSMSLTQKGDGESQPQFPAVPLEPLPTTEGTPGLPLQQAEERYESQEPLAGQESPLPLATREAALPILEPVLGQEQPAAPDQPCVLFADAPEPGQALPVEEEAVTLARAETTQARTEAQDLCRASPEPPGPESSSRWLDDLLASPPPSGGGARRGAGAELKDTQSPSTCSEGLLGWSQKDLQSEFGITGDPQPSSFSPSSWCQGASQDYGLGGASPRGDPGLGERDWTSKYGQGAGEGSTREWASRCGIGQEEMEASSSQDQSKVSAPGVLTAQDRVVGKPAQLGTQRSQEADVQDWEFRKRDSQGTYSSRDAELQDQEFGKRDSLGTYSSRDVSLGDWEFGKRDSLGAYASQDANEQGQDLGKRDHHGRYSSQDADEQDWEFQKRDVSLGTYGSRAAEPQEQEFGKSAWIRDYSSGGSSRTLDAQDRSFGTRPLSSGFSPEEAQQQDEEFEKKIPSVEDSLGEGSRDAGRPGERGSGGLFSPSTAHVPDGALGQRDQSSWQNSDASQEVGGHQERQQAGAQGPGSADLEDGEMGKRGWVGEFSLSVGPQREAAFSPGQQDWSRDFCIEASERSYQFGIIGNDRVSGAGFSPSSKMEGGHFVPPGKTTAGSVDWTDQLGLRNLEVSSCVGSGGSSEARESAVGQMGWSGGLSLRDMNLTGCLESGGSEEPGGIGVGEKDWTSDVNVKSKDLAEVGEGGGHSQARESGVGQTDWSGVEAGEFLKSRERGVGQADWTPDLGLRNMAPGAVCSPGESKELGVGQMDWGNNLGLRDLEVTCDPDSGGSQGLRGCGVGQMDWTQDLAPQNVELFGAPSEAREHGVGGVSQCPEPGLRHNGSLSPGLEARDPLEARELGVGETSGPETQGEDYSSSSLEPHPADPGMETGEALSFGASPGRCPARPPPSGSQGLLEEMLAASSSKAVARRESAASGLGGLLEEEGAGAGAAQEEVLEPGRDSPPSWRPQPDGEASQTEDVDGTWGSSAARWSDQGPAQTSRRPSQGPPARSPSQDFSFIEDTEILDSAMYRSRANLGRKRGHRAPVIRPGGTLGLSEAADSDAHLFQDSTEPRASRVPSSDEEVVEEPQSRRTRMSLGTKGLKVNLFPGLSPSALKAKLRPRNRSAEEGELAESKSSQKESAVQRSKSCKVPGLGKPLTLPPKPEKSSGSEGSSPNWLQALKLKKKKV

[10] = molecular target: T1, Catenin beta-1 (Homo sapiens) (UniProt P35222); assay: Inhibition of beta-catenin phosphorylation in human HT-29 cells at 1 uM incubated for 72 hrs by Western blot analysis; format: cell-based
T1 sequence (whole entry): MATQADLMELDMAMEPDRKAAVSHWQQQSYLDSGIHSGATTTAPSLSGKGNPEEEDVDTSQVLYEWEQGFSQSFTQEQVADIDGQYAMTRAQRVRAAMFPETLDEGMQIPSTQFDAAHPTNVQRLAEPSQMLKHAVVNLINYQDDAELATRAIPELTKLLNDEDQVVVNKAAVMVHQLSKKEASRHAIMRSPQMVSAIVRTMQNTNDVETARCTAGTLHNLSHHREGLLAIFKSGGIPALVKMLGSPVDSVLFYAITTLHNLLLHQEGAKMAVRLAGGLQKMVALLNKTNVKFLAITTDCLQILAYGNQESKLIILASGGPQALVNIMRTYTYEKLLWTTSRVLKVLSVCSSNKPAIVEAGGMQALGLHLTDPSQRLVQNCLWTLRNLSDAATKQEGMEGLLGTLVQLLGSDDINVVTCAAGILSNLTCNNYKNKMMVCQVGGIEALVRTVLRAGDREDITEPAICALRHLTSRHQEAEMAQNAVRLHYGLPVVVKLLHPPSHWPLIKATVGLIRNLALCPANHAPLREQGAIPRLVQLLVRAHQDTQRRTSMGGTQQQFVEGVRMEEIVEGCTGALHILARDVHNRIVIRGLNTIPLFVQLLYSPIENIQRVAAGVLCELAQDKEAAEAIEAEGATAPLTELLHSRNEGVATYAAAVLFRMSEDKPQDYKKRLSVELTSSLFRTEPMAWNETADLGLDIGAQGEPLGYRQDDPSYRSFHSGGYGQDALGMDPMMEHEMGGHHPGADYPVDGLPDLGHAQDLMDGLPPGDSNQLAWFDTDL

[11] = molecular target: Glycogen synthase kinase-3 beta (Homo sapiens) (UniProt P49841); assay: Inhibition of GSK3beta phosphorylation in human HT-29 cells at 1 uM incubated for 72 hrs by Western blot analysis; format: cell-based
Chain of Glycogen synthase kinase-3 beta (Homo sapiens) (P49841 whole entry, looked up): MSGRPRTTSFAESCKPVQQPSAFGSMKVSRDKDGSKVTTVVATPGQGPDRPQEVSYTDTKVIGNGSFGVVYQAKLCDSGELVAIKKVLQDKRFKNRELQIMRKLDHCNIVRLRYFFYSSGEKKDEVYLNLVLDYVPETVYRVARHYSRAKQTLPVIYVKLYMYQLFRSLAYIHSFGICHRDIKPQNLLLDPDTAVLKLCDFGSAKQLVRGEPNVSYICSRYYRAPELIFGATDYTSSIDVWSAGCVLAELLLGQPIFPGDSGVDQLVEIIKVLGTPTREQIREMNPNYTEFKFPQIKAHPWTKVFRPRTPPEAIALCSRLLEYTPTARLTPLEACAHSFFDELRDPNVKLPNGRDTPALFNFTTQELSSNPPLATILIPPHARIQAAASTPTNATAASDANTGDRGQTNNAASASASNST

HT-29 [12] = assay: Inhibition of AXIN-2 protein expression in human HT-29 cells at 1 uM incubated for 72 hrs by Western blot analysis; format: functional, cell-based
HT-29 [13] = assay: Induction of cell cycle arrest in human HT-29 cells assessed as accumulation of cells at G2/M phase at 4 uM incubated for 24 hrs by RNase/PI staining based flow cytometry analysis (reference value: 23.695 %); format: functional
HT-29 [14] = assay: Downregulation of beta-catenin protein expression in human HT-29 cells at 4 uM by immunostaining based confocal microscopic analysis; format: functional, cell-based
[15] = molecular target: 182 kDa tankyrase-1-binding protein (Homo sapiens) (UniProt Q9C0C2); assay: Inhibition of TAB-182 phosphorylation in human HT-29 cells at 4 uM incubated for 72 hrs by Western blot analysis; format: cell-based
HT-29 [16] = assay: Inhibition of AXIN-2 protein expression in human HT-29 cells at 4 uM incubated for 72 hrs by Western blot analysis; format: functional, cell-based
HT-29 [17] = assay: Inhibition of pan-AKT protein expression in human HT-29 cells at 4 uM incubated for 72 hrs by Western blot analysis; format: functional, cell-based
HT-29 [18] = assay: Induction of apoptosis in human HT29 cells assessed as increase in late apoptotic cells at 2 uM incubated for 24 hrs by annexin V/PI staining based flow cytometry analysis; format: functional, cell-based
In short: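 Annexin/PI double staining of HT-29 cells after 24 h exposure at 1, 2 or 4 μM. Flow cytometry gated early apoptotic, late apoptotic and necrotic populations, reported as % of cells. Comparison to untreated control used two-way ANOVA followed by Tukey's post hoc analysis.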

HT-29 [19] = assay: Induction of ROS generation in human HT-29 cells at 2 uM by CM-H2DCFDA fluorescent probe based flow cytometry analysis (reference value: 0.528%); format: functional
HT-29 [20] = assay: Downregulation of beta-catenin protein expression in human HT-29 cells at 2 uM by immunostaining based confocal microscopic analysis; format: functional, cell-based
[21] = molecular target: Glycogen synthase kinase-3 beta (Homo sapiens) (UniProt P49841); assay: Inhibition of GSK3beta phosphorylation in human HT-29 cells at 2 uM incubated for 72 hrs by Western blot analysis; format: cell-based
HT-29 [22] = assay: Inhibition of AXIN-2 protein expression in human HT-29 cells at 2 uM incubated for 72 hrs by Western blot analysis; format: functional, cell-based
HT-29 [23] = assay: Inhibition of phosphorylated GSK-3beta protein expression in human HT-29 cells at 2 uM incubated for 72 hrs by Western blot analysis; format: functional, cell-based

Compound | IC50 (Caco-2) [µM] | IC50 (DLD-1) [µM] | IC50 (A 172) [µM] | IC50 (A549) [µM] | IC50 [1] [µM] | IC50 (HT-29 [2]) [µM] | Activity (HT-29 [6]) | inhibition (HT-29 [7]) | Activity (HT-29 [8]) | also measured
COc1ccc(-n2c(SCCc3c[nH]c4ccccc34)nnc2-c2ccncc2)cc1 | 3.9 | 7 | 9 | 6.7 | 4.3 | 1 | Active | Active | Active | Activity (HT-29 [3]): 9.899%; Activity (HT-29 [4]): Active; Activity (HT-29 [5]): Active; inhibition [9]: Active; inhibition [10]: Active; inhibition [11]: Active; inhibition (HT-29 [12]): Active
COc1cccc(-n2c(SCCc3c[nH]c4ccccc34)nnc2-c2ccncc2)c1 | 15.5 | 9.3 | 26.8 | 25.1 | 19.4 | 3.6 | Active | Active | Active | Activity (HT-29 [13]): 22.943%; Activity (HT-29 [14]): Active; inhibition [15]: Active; inhibition (HT-29 [16]): Active; inhibition (HT-29 [17]): Active
Fc1ccccc1-n1c(SCCc2c[nH]c3ccccc23)nnc1-c1ccncc1 | 9.1 | 7 | 9.5 | 5.3 | 10.5 | 2.4 | Active | Active | Active | Activity (HT-29 [18]): Active; Activity (HT-29 [19]): 1.526%; Activity (HT-29 [20]): Active; inhibition [21]: Active; inhibition (HT-29 [22]): Active; inhibition (HT-29 [23]): Active
